Assay results: ChEMBL document CHEMBL1123661, “Structural alterations that differentially affect the mutagenic and antitrichomonal activities of 5-nitroimidazoles” (J Med Chem, 1987)
≈ marks a conversion by molar mass, not a printed value.

Experiments:
Tritrichomonas suis = assay: In vitro anti-trichomonal activity against Trichomonas foetus-Ortho strain-2.; format: functional; conditions: read-out: ED50 (the source's name)
Procedure, shortened: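 Trichomonas foetus Ortho strain 2 was grown in Diamond's medium with gentamycin (24 μg/mL) and 10% calf serum. 2×10^6 trichomonads were added to 1.8 mL medium. Compound was given in water or Me₂SO (final ≤1%, with solvent controls) over a range bracketing the EC₅₀. Motile survivors were counted after 24 h at 37 °C. The value is the mean of two or three determinations.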

[1] = Safety index.; format: toxicity; conditions: read-out: Safety index
Procedure, shortened: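 Index derived as [(ED₅₀ of reference × mutagenicity of reference)]/(ED₅₀ × mutagenicity), using the antitrichomonal ED₅₀ and the TA100 mutagenicity (relative to reference) measured here.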

[2] = tested on: Salmonella typhimurium TA100; assay: The Mutagenicity in Salmonella typhimurium TA100 relative to Ronidazole.
[3] = tested on: Salmonella typhimurium TA100; assay: The Mutagenicity was determined in Salmonella typhimurium TA100 relative to compound 20; ND means not detectable

`Cc1nc(C)n(CCO)c1[N+](=O)[O-]` showed an EC50 (Tritrichomonas suis) of 21.5 µg/mL (≈ 116 µM), a selectivity ratio [1] of 6.2 and a Mutagenicity [2] of 0.3%.

With `Cc1nc(C)n(C)c1[N+](=O)[O-]` the EC50 (Tritrichomonas suis) was 32 µg/mL (≈ 206 µM), the selectivity ratio [1] was 3.1 and the Mutagenicity [2] was 0.4%.

For `Cn1c([N+](=O)[O-])cnc1COC(N)=O` [RONIDAZOLE], the EC50 (Tritrichomonas suis) was 0.4 µg/mL (≈ 2 µM), the selectivity ratio [1] was 1 and the Mutagenicity [2] was 100%.

With `Cn1cnc(F)c1[N+](=O)[O-]` the EC50 (Tritrichomonas suis) was 3.6 µg/mL (≈ 24.8 µM), the selectivity ratio [1] was 0.7 and the Mutagenicity [2] was 16%.

Molecule `Cc1nc(-c2ccc(F)cc2)n(C)c1[N+](=O)[O-]` has an EC50 (Tritrichomonas suis) of 10 µg/mL (≈ 42.5 µM), a selectivity ratio [1] of 0.27 and a Mutagenicity [2] of 15%.

In the case of `Cc1nc(F)c([N+](=O)[O-])n1C`, the EC50 (Tritrichomonas suis) was 14.5 µg/mL (≈ 91.1 µM) and the Mutagenicity [3] was “Not detectable”.

`Cn1c(CO)nc(CCO)c1[N+](=O)[O-]` gave an EC50 (Tritrichomonas suis) of 20 µg/mL (≈ 99.4 µM), a selectivity ratio [1] of 2 and a Mutagenicity [2] of 1%.

`Cc1nc(CCOC(=O)C(C)(C)C)c([N+](=O)[O-])n1C` showed an EC50 (Tritrichomonas suis) of 11 µg/mL (≈ 40.8 µM), a selectivity ratio [1] of 1.4 and a Mutagenicity [2] of 2.6%.

Work on `Cc1ncc([N+](=O)[O-])n1C` [DIMETRIDAZOLE] yielded an EC50 (Tritrichomonas suis) of 0.3 µg/mL (≈ 2.13 µM), a selectivity ratio [1] of 8.9 and a Mutagenicity [2] of 15%.

Work on `Cn1c([N+](=O)[O-])cnc1CCO` yielded a Mutagenicity [2] of 19%.

In the case of `COc1cc(C(=O)OCCn2c([N+](=O)[O-])cnc2C)cc(OC)c1OC`, the EC50 (Tritrichomonas suis) was 1.35 µg/mL (≈ 3.7 µM), the selectivity ratio [1] was 2.5 and the Mutagenicity [2] was 12%.

`CC(=O)Oc1cc(C(=O)OCCn2c([N+](=O)[O-])cnc2C)cc(OC(C)=O)c1OC(C)=O` gave an EC50 (Tritrichomonas suis) of 6.6 µg/mL (≈ 14.7 µM), a selectivity ratio [1] of 26 and a Mutagenicity [2] of 0.23%.

In the case of `Cn1c([N+](=O)[O-])cnc1CO`, the EC50 (Tritrichomonas suis) was 1.6 µg/mL (≈ 10.2 µM), the selectivity ratio [1] was 1.6 and the Mutagenicity [2] was 16%.

`Cn1c([N+](=O)[O-])cnc1-c1ccc(F)cc1` showed an EC50 (Tritrichomonas suis) of 0.25 µg/mL (≈ 1.13 µM), a selectivity ratio [1] of 0.53 and a Mutagenicity [2] of 300%.

Work on `CC(=O)Oc1cc(C(=O)OCCn2c([N+](=O)[O-])cnc2-c2ccc(F)cc2)cc(OC(C)=O)c1OC(C)=O` yielded an EC50 (Tritrichomonas suis) of 3.9 µg/mL (≈ 7.37 µM), a selectivity ratio [1] of 0.6 and a Mutagenicity [2] of 17%.

`Cc1nc(COC(N)=O)n(C)c1[N+](=O)[O-]` gave an EC50 (Tritrichomonas suis) of 1 µg/mL (≈ 4.67 µM), a selectivity ratio [1] of 20 and a Mutagenicity [2] of 2%.

In the case of `CC(=O)OCCc1nc(C)n(C)c1[N+](=O)[O-]`, the EC50 (Tritrichomonas suis) was 2.8 µg/mL (≈ 12.3 µM), the selectivity ratio [1] was 14 and the Mutagenicity [2] was 1%.

Work on `Cn1c(-c2ccc(F)cc2)nc(CCO)c1[N+](=O)[O-]` yielded an EC50 (Tritrichomonas suis) of 7.7 µg/mL (≈ 29 µM), a selectivity ratio [1] of 0.65 and a Mutagenicity [2] of 8%.

With `Cc1nc(Br)c([N+](=O)[O-])n1C` the EC50 (Tritrichomonas suis) was 0.75 µg/mL (≈ 3.41 µM), the selectivity ratio [1] was 0.65 and the Mutagenicity [2] was 8%.

For `Cc1nc(CCO)n(C)c1[N+](=O)[O-]`, the Mutagenicity [2] was 0.8%.

`CC(=O)Oc1cc(C(=O)OCc2ncc([N+](=O)[O-])n2C)cc(OC(C)=O)c1OC(C)=O` gave an EC50 (Tritrichomonas suis) of 2.35 µg/mL (≈ 5.4 µM), a selectivity ratio [1] of 0.6 and a Mutagenicity [2] of 26%.

`Cc1nc(CCO)c([N+](=O)[O-])n1C` showed an EC50 (Tritrichomonas suis) of 2 µg/mL (≈ 10.8 µM), a selectivity ratio [1] of 71 and a Mutagenicity [2] of 0.28%.

`Cc1ncc([N+](=O)[O-])n1CCO` [METRONIDAZOLE] gave an EC50 (Tritrichomonas suis) of 0.4 µg/mL (≈ 2.34 µM).
